Assays:
Rattus norvegicus [1] = test: Antidiabetic activity in streptozotocin-induced NIDDM Wistar albino rat model assessed as inhibition of rise of blood glucose level at 20 mg/kg, po administered 15 mins prior to glucose challenge measured after 90 mins of glucose loading by glucose oxidase-peroxidase colorimetric method; type: functional
In short: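 n2-STZ model: STZ 100 mg/kg in fresh 0.1 M citrate pH 4.5 given i.p. to 2-day-old pups (6–8 g), weaned for 4 weeks. Diabetic rats had fasting glucose >140 mg/dl and >200 mg/dl 2 h after oral glucose. Overnight-fasted groups of six got a 1% CMC suspension p.o. 15 min before glucose 2 g/kg p.o. GOD-POD at 505 nm before and at 90 min; reduction set against the control rise.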

Rattus norvegicus [2] = test: Antidiabetic activity in normal Wistar albino rat assessed as inhibition of rise of blood glucose level at 20 mg/kg, po administered 15 mins prior to glucose challenge measured after 90 mins of glucose loading by glucose oxidase-peroxidase colorimetric method; type: functional
In short: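 Wistar albino rats of either sex (160–200 g), fasted overnight, in groups of six. Dosed p.o. at 10 ml/kg, suspended in 1% CMC in distilled water; vehicle controls. Glucose 2 g/kg p.o. given 15 min after dosing. Retro-orbital blood taken just before and 90 min after glucose; glucose read by GOD-POD quinoneimine at 505 nm. Percent reduction taken against the control rise, set as 100%.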

SMILES | inhibition in vivo at 20 mg/kg (Rattus norvegicus [1]) [%] | inhibition in vivo at 20 mg/kg (Rattus norvegicus [2]) [%]
CCCNC(=O)NS(=O)(=O)c1ccc(-n2nc(-c3ccc(C)cc3)ccc2=O)cc1 | 109 | 80.5
Cc1ccc(-c2ccc(=O)n(-c3ccc(S(=O)(=O)NC(=O)NC4CCCCC4)cc3)n2)cc1 | 110 | 79.9
CCCCNC(=O)NS(=O)(=O)c1ccc(-n2nc(-c3ccccc3)ccc2=O)cc1 | 111 | 67.4
O=C(NC1CCCCC1)NS(=O)(=O)c1ccc(-n2nc(-c3ccc(Cl)cc3)ccc2=O)cc1 | 114 | 59
CCCNC(=O)NS(=O)(=O)c1ccc(-n2nc(-c3ccc(Cl)cc3)ccc2=O)cc1 | 122 | 74.3
O=C(NCc1ccccc1)NS(=O)(=O)c1ccc(-n2nc(-c3ccc(Cl)cc3)ccc2=O)cc1 | 111 | 61.6
CCCCNC(=O)NS(=O)(=O)c1ccc(-n2nc(-c3ccc(OC)cc3)ccc2=O)cc1 | 25.6 | 43.7
CCCCNC(=O)NS(=O)(=O)c1ccc(-n2nc(-c3ccc(C)cc3)ccc2=O)cc1 | 109 | 86.6
O=C(NC1CCCCC1)NS(=O)(=O)c1ccc(-n2nc(-c3ccccc3)ccc2=O)cc1 | 86.2 | 52.1
CCCCNC(=O)NS(=O)(=O)c1ccc(-n2nc(-c3ccc(Cl)cc3)ccc2=O)cc1 | 100 | 66
Cc1cc(-c2ccc(=O)n(-c3ccc(S(=O)(=O)NC(=O)NC4CCCCC4)cc3)n2)ccc1Cl | 55.2 | 62.1
Cc1ccc(-c2ccc(=O)n(-c3ccc(S(=O)(=O)NC(=O)NCc4ccccc4)cc3)n2)cc1 | 119 | 64.9
CCCNC(=O)NS(=O)(=O)c1ccc(-n2nc(-c3ccccc3)ccc2=O)cc1 | 125 | 77.2
Cc1ccc(S(=O)(=O)NC(=O)NN2CC3CCCC3C2)cc1 (stereo not drawn) [GLICLAZIDE] | 107 | 135
